Holding throughout (assay type): cell-based
Experiment [1] deals with T1, Excitatory amino acid transporter 3 (Homo sapiens, UniProt P43005).
T1 sequence (P43005 whole entry): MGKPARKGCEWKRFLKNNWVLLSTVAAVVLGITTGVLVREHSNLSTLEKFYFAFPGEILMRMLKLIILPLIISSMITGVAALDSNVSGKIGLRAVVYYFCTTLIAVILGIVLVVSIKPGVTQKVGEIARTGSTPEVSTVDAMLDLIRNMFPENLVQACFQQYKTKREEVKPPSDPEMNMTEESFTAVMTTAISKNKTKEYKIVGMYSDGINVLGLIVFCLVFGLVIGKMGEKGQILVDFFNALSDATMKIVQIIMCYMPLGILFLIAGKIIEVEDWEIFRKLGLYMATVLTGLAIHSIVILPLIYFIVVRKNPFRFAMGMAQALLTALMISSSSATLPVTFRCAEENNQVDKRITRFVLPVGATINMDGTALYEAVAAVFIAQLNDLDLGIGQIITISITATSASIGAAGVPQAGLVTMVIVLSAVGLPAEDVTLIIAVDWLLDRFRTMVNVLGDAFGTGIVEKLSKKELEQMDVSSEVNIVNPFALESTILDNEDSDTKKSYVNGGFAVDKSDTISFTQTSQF
The experiment can be described thus: Inhibition of [3H]-D-aspartate uptake at human EAAT3 expressed in HEK293 cells after 6 mins by scintillation counting. In a few lines:
(§1)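 Each transporter subtype stably expressed in its own HEK293 cell line. Inhibitor potency measured as block of [³H]-D-aspartate uptake into these cells and reported as IC₅₀ values.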

For experiment [2], the target named is Excitatory amino acid transporter 2 (Homo sapiens, UniProt P43004). The experiment can be described thus: Inhibition of [3H]-D-aspartate uptake at human EAAT2 expressed in HEK293 cells after 6 mins by scintillation counting. A digest of the protocol:
as §1

In experiment [3] the target is Excitatory amino acid transporter 1 (Homo sapiens, UniProt P43003). The experiment can be described thus: Inhibition of [3H]-D-aspartate uptake at human EAAT1 expressed in HEK293 cells after 6 mins by scintillation counting. A digest of the protocol:
as §1

Each structure is given as a SMILES string.

Sequence of Excitatory amino acid transporter 2 (P43004 whole entry): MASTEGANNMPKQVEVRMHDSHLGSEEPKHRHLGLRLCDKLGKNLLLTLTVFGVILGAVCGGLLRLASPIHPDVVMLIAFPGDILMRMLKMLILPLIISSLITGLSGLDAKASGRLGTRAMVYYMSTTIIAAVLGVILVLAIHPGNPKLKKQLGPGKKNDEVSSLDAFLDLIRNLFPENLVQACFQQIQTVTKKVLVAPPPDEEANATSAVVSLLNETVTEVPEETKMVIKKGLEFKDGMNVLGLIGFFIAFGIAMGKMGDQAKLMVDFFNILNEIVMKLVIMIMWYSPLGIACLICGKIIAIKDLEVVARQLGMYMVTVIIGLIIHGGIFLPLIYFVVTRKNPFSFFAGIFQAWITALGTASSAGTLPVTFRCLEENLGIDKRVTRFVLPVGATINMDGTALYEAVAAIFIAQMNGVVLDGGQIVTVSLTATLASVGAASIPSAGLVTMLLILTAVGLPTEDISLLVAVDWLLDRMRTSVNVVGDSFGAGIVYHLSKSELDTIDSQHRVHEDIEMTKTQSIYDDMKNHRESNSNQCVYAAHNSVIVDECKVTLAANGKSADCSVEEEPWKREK
Sequence of Excitatory amino acid transporter 1 (P43003 whole entry): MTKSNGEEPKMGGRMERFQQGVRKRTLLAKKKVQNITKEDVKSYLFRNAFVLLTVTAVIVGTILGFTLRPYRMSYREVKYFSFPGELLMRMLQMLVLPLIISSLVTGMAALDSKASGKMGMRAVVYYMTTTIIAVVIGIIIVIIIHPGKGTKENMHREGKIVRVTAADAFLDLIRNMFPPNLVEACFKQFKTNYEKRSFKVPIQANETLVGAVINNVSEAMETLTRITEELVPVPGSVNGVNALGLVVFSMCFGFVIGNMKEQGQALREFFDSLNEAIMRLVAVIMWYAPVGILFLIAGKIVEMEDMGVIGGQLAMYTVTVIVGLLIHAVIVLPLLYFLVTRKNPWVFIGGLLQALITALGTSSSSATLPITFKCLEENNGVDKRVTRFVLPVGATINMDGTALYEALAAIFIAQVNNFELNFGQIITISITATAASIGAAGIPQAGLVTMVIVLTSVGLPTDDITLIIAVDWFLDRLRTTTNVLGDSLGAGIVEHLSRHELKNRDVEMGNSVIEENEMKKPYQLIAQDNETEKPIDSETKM

Consider `COc1ccc2c(C)c(-c3ccc(C4C(C#N)=C(N)OC5=C4C(=O)CC(c4ccccc4)C5)cc3)c(=O)oc2c1` (stereo not drawn), for which the IC50 in experiment [1] was more than 300 µM; in experiment [2] it was more than 300 µM; in experiment [3] (read-out: IC50), more than 300 µM; in experiment [3] (read-out: pIC50 (converted)), more than 316 µM.
With `CCN(CC)c1ccc2c(C3C(C#N)=C(N)OC4=C3C(=O)CC(c3cccc5ccccc35)C4)cc(=O)oc2c1` (stereo not drawn), the IC50 in experiment [1] was more than 300 µM; in experiment [2], more than 300 µM; in experiment [3] (read-out: IC50) it was more than 300 µM; in experiment [3] (read-out: pIC50 (converted)), more than 316 µM.
`CCN(CC)c1ccc2c(C)c(-c3ccc(C4C(C#N)=C(N)OC5=C4C(=O)CC(c4ccccc4)C5)cc3)c(=O)oc2c1` (stereo not drawn): the IC50 in experiment [1] is more than 300 µM; in experiment [2], more than 300 µM; in experiment [3] (read-out: IC50), more than 300 µM; in experiment [3] (read-out: pIC50 (converted)) it was more than 316 µM.
As to `COc1ccc2c(C3C(C#N)=C(N)OC4=C3C(=O)CC(c3ccccc3)C4)cc(=O)oc2c1` (stereo not drawn), the IC50 in experiment [1] is more than 300 µM; in experiment [2], more than 300 µM; in experiment [3] (read-out: IC50), more than 300 µM; in experiment [3] (read-out: pIC50 (converted)), more than 316 µM.
Turning to `CCN(CC)c1ccc2c(C3CC(=O)C4=C(C3)OC(N)=C(C#N)C4C)cc(=O)oc2c1` (stereo not drawn), the figures for the IC50 in experiment [1], in experiment [2] and in experiment [3] (read-out: IC50) were more than 300 µM, more than 300 µM and 14 µM, respectively.
Turning to `COc1ccc2c(C3CC(=O)C4=C(C3)OC(N)=C(C#N)C4C)cc(=O)oc2c1` (stereo not drawn), the IC50 in experiment [1] was more than 300 µM; in experiment [2], more than 300 µM; in experiment [3] (read-out: IC50), 17 µM; in experiment [3] (read-out: pIC50 (converted)), 16.2 µM.

Values taken from ChEMBL document CHEMBL2203156, “Design, synthesis and pharmacological characterization of coumarin-based fluorescent analogs of excitatory amino acid transporter subtype 1 selective inhibitors, UCPH-101 and UCPH-102” (Bioorg Med Chem, 2012).
